What was measured:
NCI-H2228 = test: Antiproliferative activity against human NCI-H2228 cells assessed as inhibition of cell proliferation measured by CCK8 assay; type: functional, cell-based
Method in brief: (§1)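 Cell proliferation inhibition; IC50 given as mean ± SD of three independent experiments.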

BaF3 = test: Antiproliferative activity against mouse BaF3 cells overexpressing ALK assessed as inhibition of cell proliferation measured by CCK8 assay; type: functional, cell-based; method in brief: as §1

Row | IC50 (NCI-H2228) | IC50 (BaF3) | SMILES
1 | 2630 nM | 75 nM | CC[S+]([O-])c1ccccc1Nc1nc(Nc2cc(N)c(N(C)CCN(C)C)cc2OC)ncc1Cl (stereo not drawn)
2 | 981 nM | 78 nM | CCSc1ccccc1Nc1nc(Nc2ccc(N3CCN(C)CC3)cc2OC)ncc1Cl
3 | 48.1 nM | 47.2 nM | CCC(=O)Nc1cc(Nc2ncc(Cl)c(Nc3ccc(F)cc3[S+]([O-])CC)n2)c(OC)cc1N(C)CCN(C)C (stereo not drawn)
4 | 704 nM | 85.7 nM | CC[S+]([O-])c1cc(F)ccc1Nc1nc(Nc2ccc(N3CCN(C(C)=O)CC3)cc2OC)ncc1Cl (stereo not drawn)
5 | 51.5 nM | 23.5 nM | CC[S+]([O-])c1ccccc1Nc1nc(Nc2ccc(N3CCCN(C)CC3)cc2OC)ncc1Cl (stereo not drawn)
6 | 22.1 nM | 7.11 nM | Cc1cc(Nc2ncc(Cl)c(Nc3ccccc3S(=O)(=O)C(C)C)n2)c(OC(C)C)cc1C1CCNCC1 [CERITINIB]
7 | 69.3 nM | 26.3 nM | CC[S+]([O-])c1ccccc1Nc1nc(Nc2ccc(N(C)CCN(C)C)cc2OC)ncc1Cl (stereo not drawn)
8 | 55.4 nM | 35.4 nM | CCC(=O)Nc1cc(Nc2ncc(Cl)c(Nc3ccccc3[S+]([O-])CC)n2)c(OC)cc1N(C)CCN(C)C (stereo not drawn)
9 | 64.5 nM | 26.7 nM | CC[S+]([O-])c1cc(F)ccc1Nc1nc(Nc2ccc(N3CCCN(C)CC3)cc2OC)ncc1Cl (stereo not drawn)

From ChEMBL document CHEMBL4823286, “Synthesis and evaluation of novel 2,4-diaminopyrimidines bearing a sulfoxide moiety as anaplastic lymphoma kinase (ALK) inhibition agents” (Bioorg Med Chem Lett, 2021)
